Experimental data pooled from the literature.
Each line is one published result; the experiments were not run side by side.
FGFR1: Fibroblast growth factor receptor 1 (FGFR1, Homo sapiens, UniProt P11362)
FGFR1 V561M: Fibroblast growth factor receptor 1 (FGFR1, Homo sapiens, UniProt P11362, V561M)

CCCS(=O)(=O)Nc1ccc(F)c(C(=O)c2c[nH]c3ncc(-c4ccc(Cl)cc4)cc23)c1F has an inhibition of < 10% (FGFR1; enzyme activity; inhibitor; 1 µM).
CN(c1nccc(-c2cnn3ncccc23)n1)C1CC1 has a remaining binding of 75% (FGFR1; binding; 1 µM).
Cc1cc(C)c(-n2ccn3nc(-c4cccnc4)cc23)cc1NC(=O)c1cc(C#N)cc(S(F)(F)(F)(F)F)c1 has a remaining binding of 85.5% (FGFR1; cell-free assay; competition with immobilised ligand; 0.1 µM).
With COc1cc2ncnc(Nc3ccc(Oc4ccccc4)c(C)c3C)c2cc1OC the inhibition was -2% (FGFR1; enzyme activity; inhibitor; 1 µM).
COc1cc2ncnc(Nc3ccc(F)c(Cl)c3)c2cc1OCCCN1CCOCC1 has a remaining signal of 96.4% (FGFR1; cell-free assay; 0.5 µM).
C=CC(=O)Nc1cc(Nc2nccc(Nc3cc(Cl)c(F)cc3C(C)(C)O)n2)c(OC)cc1N1CC[C@@H](N(C)C)C1 gave an inhibition of 1% (FGFR1 V561M; enzyme activity; inhibitor; 1 µM).
For COc1ccc(/C=C/C(=O)c2ccc(NC3=C(Cl)C(=O)c4ccccc4C3=O)cc2)cc1O, the inhibition was > 70% (FGFR1; enzyme activity; inhibitor; ADP detection; 1 µM).
CNCc1ccccc1-c1csc([C@@H](C)Nc2nc(C)nc3cc(OC)c(OC)cc23)c1 has a remaining binding of 100% (FGFR1; cell-free assay; competition with immobilised ligand; 1 µM).
Cc1cc(NC(=O)c2cccc3cc(-c4cccc5[nH]nc(N)c45)ccc23)ccc1F gave an activity vs control of 92% (FGFR1 V561M; enzyme activity; inhibitor; 0.1 µM).
Oc1ccc(-c2nc(-c3ccncc3)c(-c3ccc(F)cc3)[nH]2)cc1 gave a remaining signal of 86.8% (FGFR1; cell-free assay; 0.5 µM).
With CSc1cccnc1N1CCN(Cc2nc3ccccc3[nH]2)CC1 the remaining binding was 100% (FGFR1; cell-free assay; competition with immobilised ligand; 1 µM).
For CNc1cccc2cc(C(=O)Nc3ccc(C(=O)O)cc3)c(=O)[nH]c12, the inhibition was 9.9% (FGFR1; enzyme activity; inhibitor; 10 µM).
C[C@@H]1CN(c2cc(-c3n[nH]c4ccc(OC5(C)CC5)cc34)ncn2)C[C@H](C)O1 has a remaining binding of 100% (FGFR1; cell-free assay; competition with immobilised ligand; 0.1 µM).
For C/C=C/C(=O)Nc1ccc(-n2nc3c(=O)[nH]nc(N)c3c2-c2oc3ccc(C)cc3c2C)cc1, the inhibition was 20.2% (FGFR1; enzyme activity; inhibitor; ELISA; 10 nM).
CNC(=O)c1cc(Oc2ccc(NC(=O)Nc3ccc(Cl)c(C(F)(F)F)c3)cc2)ccn1 has an inhibition of 26% (FGFR1 V561M; cell-free assay; 0.3 µM).
For Cn1cc(Cl)c2c(Oc3c(F)cc(Nc4cc(Cl)nc(N)n4)cc3F)ccnc21, the remaining binding was 100% (FGFR1; cell-free assay; competition with immobilised ligand; 0.1 µM).
CCN(CC)CCNC(=O)c1c(C)[nH]c(/C=C2\C(=O)Nc3ccc(F)cc32)c1C gave a remaining signal of 66.1% (FGFR1; cell-free assay; 0.5 µM).
For CC/C(=N\NC(=O)NCc1cccc(O)c1)c1ccc(O)c(C)c1O, the inhibition was 10.8% (FGFR1 V561M; enzyme activity; inhibitor; 0.1 µM).
For CSc1nc(C)c(-c2ccnc(Nc3ccc(N4CCOCC4)cc3)c2)[nH]1, the inhibition was 26.2% (FGFR1; cell-free assay; inhibitor; 10 µM).
